Assays:
[1] = Inhibition of Plasmodium vivax N-terminal hexahistidine-tagged HGPRT
Outline: (§1)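 N-terminal hexa-histidine tagged enzymes purified to homogeneity by IMAC. Ki from Hanes' plots with guanine fixed at 60 μM and PRib-PP varied (2-1000 μM) according to Km(app); one concentration of each inhibitor.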

[2] = target: T1, Hypoxanthine-guanine phosphoribosyltransferase (Homo sapiens, UniProt P00492); test: Inhibition of human N-terminal hexahistidine-tagged HGPRT; outline: as §1
T1 sequence (P00492 whole entry): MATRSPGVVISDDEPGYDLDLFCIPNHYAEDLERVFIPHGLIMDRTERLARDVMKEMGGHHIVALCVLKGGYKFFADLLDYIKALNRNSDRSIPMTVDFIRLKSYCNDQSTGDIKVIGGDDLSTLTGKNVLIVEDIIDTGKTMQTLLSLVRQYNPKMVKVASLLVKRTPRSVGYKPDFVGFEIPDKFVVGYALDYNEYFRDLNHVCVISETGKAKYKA

[3] = Inhibition of Plasmodium falciparum HGXPRT
Outline: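 PfHGXPRT purified by a published procedure. Ki from Hanes' plots with guanine fixed at 60 μM and PRib-PP varied (2-1000 μM) according to Km(app); one concentration of each inhibitor.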

Plasmodium falciparum [4] = test: Antimalarial activity against chloroquine and pyrimethamine-resistant early trophozoite stage of Plasmodium falciparum W2 in human red blood cells assessed as [3H]hypoxanthine uptake after 96 hrs; format: functional, organism-based
Outline: (§2)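 P. falciparum cultured in RPMI-1640-LPLF with 10% human plasma, sorbitol-synchronised; assay started with >90% rings at 0.5% parasitaemia, 2% haematocrit in hypoxanthine-free medium. Ten 2-fold serial dilutions for 96 h, [3H]-hypoxanthine (0.2 µCi/well) added at ~48 h. IC50 from non-linear regression of incorporation versus log concentration; three independent experiments, mean ± SD.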

[5] = Cytotoxicity against thioguanine-resistant human C32TG cells harboring HGPRT deletion mutant assessed as inhibition of cell proliferation after 4 days by Coulter counter analysis; format: cell-based
Outline: (§3)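 Cell proliferation in human A549 lung carcinoma, C32 melanoma and C32-TG (thioguanine-resistant, HGPRT-deficient C32 mutant) cells. Seeded at 7,500 (A549) or 15,000 (C32, C32-TG) cells per well; serial compound dilutions added 24 hr later. Four days at 37 °C, then trypsinized and counted by Coulter Counter. CC50 = concentration giving 50% proliferation versus untreated cells, by extrapolation; mean ± SEM of two or three independent tests.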

Plasmodium falciparum [6] = test: Antimalarial activity against wild type early trophozoite stage of Plasmodium falciparum D6 in human red blood cells assessed as [3H]hypoxanthine uptake after 96 hrs; format: functional, organism-based; outline: as §2
[7] = Cytotoxicity against human A549 cells assessed as inhibition of cell proliferation after 4 days by Coulter counter analysis; format: cell-based; outline: as §3
[8] = Cytotoxicity against human C32 cells assessed as inhibition of cell proliferation after 4 days by Coulter counter analysis; format: cell-based; outline: as §3

SMILES | Ki [2] | Ki [1] | Ki [3] | IC50 (Plasmodium falciparum [4]) | CC50 at 96 h [5] | IC50 (Plasmodium falciparum [6]) | CC50 at 96 h [7] | CC50 at 96 h [8]
CCOC(=O)[C@H](Cc1ccccc1)NP(=O)(COCC(COCP(=O)(N[C@@H](Cc1ccccc1)C(=O)OCC)N[C@@H](Cc1ccccc1)C(=O)OCC)Cn1cnc2c(=O)[nH]c(N)nc21)N[C@@H](Cc1ccccc1)C(=O)OCC | – | – | – | 7.1 µM | 109 µM | 9.7 µM | > 300 µM | 130 µM
CCOC(=O)[C@H](C)NP(=O)(CCOCCn1cnc2c(=O)[nH]c(N)nc21)N[C@@H](C)C(=O)OCC | – | – | – | 48 µM | > 300 µM | 42 µM | > 300 µM | > 300 µM
Nc1nc2c(ncn2CCOCCP(=O)(O)O)c(=O)[nH]1 | – | – | – | – | > 300 µM | 242 µM | > 300 µM | > 300 µM
CCCCCCCCCCCCCCCCOCCCOP(=O)(CCOCCn1cnc2c(=O)[nH]c(N)nc21)OCCCOCCCCCCCCCCCCCCCC | – | – | – | 68 µM | > 300 µM | 59 µM | > 300 µM | > 300 µM
CCOC(=O)[C@H](Cc1ccccc1)NP(=O)(COCC(COCP(=O)(N[C@@H](Cc1ccccc1)C(=O)OCC)N[C@@H](Cc1ccccc1)C(=O)OCC)Cn1cnc2c(=O)[nH]cnc21)N[C@@H](Cc1ccccc1)C(=O)OCC | – | – | – | 4 µM | 55 µM | 3.8 µM | 101 µM | 41 µM
CCCCCCCCCCCCCCCCOCCCOP(=O)(O)CCOCCn1cnc2c(=O)[nH]c(N)nc21 | – | – | – | 4.7 µM | 36 µM | 7.6 µM | 61 µM | 61 µM
O=c1[nH]cnc2c1ncn2CC(COCP(=O)(O)O)COCP(=O)(O)O | 1000 nM | 2000 nM | 5000 nM | – | – | – | – | –

More lines, main results first:

Ki [2] | SMILES | Ki [1] | Ki [3] | IC50 (Plasmodium falciparum [4]) | CC50 at 96 h [5] | IC50 (Plasmodium falciparum [6]) | CC50 at 96 h [7] | CC50 at 96 h [8]
37000 nM | Nc1nc2c(ncn2C(COCP(=O)(O)O)COCP(=O)(O)O)c(=O)[nH]1 | 18000 nM | 2000 nM | – | – | – | – | –
30 nM | Nc1nc2c(ncn2CC(COCP(=O)(O)O)COCP(=O)(O)O)c(=O)[nH]1 | 600 nM | 70 nM | – | > 300 µM | – | > 300 µM | > 300 µM
600 nM | Nc1nc2c(ncn2CC(COCCP(=O)(O)O)OCCP(=O)(O)O)c(=O)[nH]1 (centres undefined) | 700 nM | 500 nM | – | – | – | – | –

Reference: ChEMBL document CHEMBL2321688, “Acyclic nucleoside phosphonates containing a second phosphonate group are potent inhibitors of 6-oxopurine phosphoribosyltransferases and have antimalarial activity” (J Med Chem, 2013)
